# Measurements as given in ChEMBL document CHEMBL4251567 (Eur J Med Chem, 2018).
# How the values were obtained:
# [1] = biological target: Histone deacetylase 2 (Homo sapiens) (UniProt Q92769); test: Inhibition of HDAC2 in human HeLa-S3 cell lysates assessed as remaining activity at 4 x 10^-5 M preincubated for 15 mins followed by HDAC-Glo substrate addition measured after 30 to 40 mins by […] relative to control
# Summary of the method: (§1)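 Same antibody-capture format as the other class I isoforms. HeLa-S3 lysate added at 100 μg/mL for HDAC1 and HDAC2, 1 h at 4 °C, then washed. Inhibitor in DMSO preincubated 15 min at RT; HDAC-Glo reagent added and luminescence read after 30-40 min. Concentrations are final. Signal corrected against a well without antibody; activity expressed as % of DMSO control.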
# [2] = biological target: Histone deacetylase 2 (Homo sapiens) (UniProt Q92769); test: Inhibition of HDAC2 in human HeLa-S3 cell lysates assessed as remaining activity at 8 x 10^-5 M preincubated for 15 mins followed by HDAC-Glo substrate addition measured after 30 to 40 mins by […] relative to control; summary of the method: as §1
# [3] = biological target: Histone deacetylase 3 (Homo sapiens) (UniProt O15379); test: Inhibition of HDAC3 in human HeLa-S3 cell lysates assessed as remaining activity at 1 x 10^-5 M preincubated for 15 mins followed by HDAC-Glo substrate addition measured after 30 to 40 mins by […] relative to control
# Sequence of Histone deacetylase 3 (Homo sapiens) (O15379 whole entry): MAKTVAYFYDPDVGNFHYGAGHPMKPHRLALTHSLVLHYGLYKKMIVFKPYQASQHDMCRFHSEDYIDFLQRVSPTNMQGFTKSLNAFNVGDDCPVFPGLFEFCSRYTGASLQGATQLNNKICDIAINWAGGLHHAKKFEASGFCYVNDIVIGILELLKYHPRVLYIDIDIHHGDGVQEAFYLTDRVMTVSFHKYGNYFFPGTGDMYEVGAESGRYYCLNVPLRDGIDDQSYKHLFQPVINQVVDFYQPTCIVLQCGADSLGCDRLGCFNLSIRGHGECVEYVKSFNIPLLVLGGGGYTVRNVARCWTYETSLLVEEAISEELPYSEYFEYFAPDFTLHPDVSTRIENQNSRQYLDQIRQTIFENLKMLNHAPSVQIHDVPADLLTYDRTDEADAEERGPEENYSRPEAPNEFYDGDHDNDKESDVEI
# Summary of the method: (§2)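 Antibody-capture (ELISA-type) assay: HDAC antibody coated in carbonate/bicarbonate buffer pH 9.4, wells blocked with 5% milk in TBST. HeLa-S3 lysate added at 1 mg/mL for HDAC3, 1 h at 4 °C, then washed. Inhibitor in DMSO preincubated 15 min at RT in HDAC-Glo buffer. HDAC-Glo reagent added, luminescence read after 30-40 min. Concentrations are final. Background = no-antibody well; activity given as % of DMSO control.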
# [4] = biological target: Histone deacetylase 1 (Homo sapiens) (UniProt Q13547); test: Inhibition of HDAC1 in human HeLa-S3 cell lysates assessed as remaining activity at 2 x 10^-5 M preincubated for 15 mins followed by HDAC-Glo substrate addition measured after 30 to 40 mins by […] relative to control
# Sequence of Histone deacetylase 1 (Homo sapiens) (Q13547 whole entry): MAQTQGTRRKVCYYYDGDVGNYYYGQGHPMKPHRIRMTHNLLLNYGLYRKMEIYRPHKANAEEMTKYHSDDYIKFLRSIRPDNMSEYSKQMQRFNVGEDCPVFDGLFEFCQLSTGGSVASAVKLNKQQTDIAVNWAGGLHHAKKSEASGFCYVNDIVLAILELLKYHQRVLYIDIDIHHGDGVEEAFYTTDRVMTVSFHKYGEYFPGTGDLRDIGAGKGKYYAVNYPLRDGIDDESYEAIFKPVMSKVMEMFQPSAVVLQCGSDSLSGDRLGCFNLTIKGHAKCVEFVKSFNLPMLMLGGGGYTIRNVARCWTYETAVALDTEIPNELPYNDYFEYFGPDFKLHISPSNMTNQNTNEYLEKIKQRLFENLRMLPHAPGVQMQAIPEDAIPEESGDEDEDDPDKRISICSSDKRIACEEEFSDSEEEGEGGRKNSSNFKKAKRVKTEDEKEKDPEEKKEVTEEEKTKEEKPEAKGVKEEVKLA
# Summary of the method: (§3)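 HDAC1 was captured from HeLa-S3 lysate (100 μg/mL) onto wells precoated with anti-HDAC1 antibody (10 μg/mL, carbonate buffer pH 9.4) and milk-blocked, 1 h at 4 °C, then washed. Inhibitor in DMSO was added in HDAC-Glo buffer for 15 min at room temperature. HDAC-Glo reagent was added and luminescence read after 30-40 min. Concentrations are final. No-antibody background subtracted; % of DMSO control.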
# [5] = biological target: Histone deacetylase 1 (Homo sapiens) (UniProt Q13547); test: Inhibition of HDAC1 in human HeLa-S3 cell lysates assessed as remaining activity at 1 x 10^-5 M preincubated for 15 mins followed by HDAC-Glo substrate addition measured after 30 to 40 mins by fluorimetric method relative to control; summary of the method: as §3
# [6] = biological target: Histone deacetylase 1 (Homo sapiens) (UniProt Q13547); test: Inhibition of HDAC1 in human HeLa-S3 cell lysates assessed as remaining activity at 1.6 x 10^-4 M preincubated for 15 mins followed by HDAC-Glo substrate addition measured after 30 to 40 mins by […] relative to control; summary of the method: as §3
# [7] = biological target: Histone deacetylase 3 (Homo sapiens) (UniProt O15379); test: Inhibition of HDAC3 in human HeLa-S3 cell lysates assessed as remaining activity at 1.6 x 10^-4 M preincubated for 15 mins followed by HDAC-Glo substrate addition measured after 30 to 40 mins by […] relative to control; summary of the method: as §2
# [8] = biological target: Histone deacetylase 3 (Homo sapiens) (UniProt O15379); test: Inhibition of HDAC3 in human HeLa-S3 cell lysates assessed as remaining activity at 8 x 10^-5 M preincubated for 15 mins followed by HDAC-Glo substrate addition measured after 30 to 40 mins by […] relative to control; summary of the method: as §2
# [9] = biological target: Histone deacetylase 1 (Homo sapiens) (UniProt Q13547); test: Inhibition of HDAC1 in human HeLa-S3 cell lysates assessed as remaining activity at 4 x 10^-5 M preincubated for 15 mins followed by HDAC-Glo substrate addition measured after 30 to 40 mins by […] relative to control; summary of the method: as §3
# [10] = biological target: Histone deacetylase 3 (Homo sapiens) (UniProt O15379); test: Inhibition of HDAC3 in human HeLa-S3 cell lysates assessed as remaining activity at 4 x 10^-5 M preincubated for 15 mins followed by HDAC-Glo substrate addition measured after 30 to 40 mins by […] relative to control; summary of the method: as §2
# [11] = biological target: Histone deacetylase 2 (Homo sapiens) (UniProt Q92769); test: Inhibition of HDAC2 in human HeLa-S3 cell lysates assessed as remaining activity at 2 x 10^-5 M preincubated for 15 mins followed by HDAC-Glo substrate addition measured after 30 to 40 mins by fluorimetric method relative to control; summary of the method: as §1
# [12] = biological target: Histone deacetylase 2 (Homo sapiens) (UniProt Q92769); test: Inhibition of HDAC2 in human HeLa-S3 cell lysates assessed as remaining activity at 1.6 x 10^-4 M preincubated for 15 mins followed by HDAC-Glo substrate addition measured after 30 to 40 mins by […] relative to control; summary of the method: as §1
# [13] = biological target: Histone deacetylase 3 (Homo sapiens) (UniProt O15379); test: Inhibition of HDAC3 in human HeLa-S3 cell lysates assessed as remaining activity at 2 x 10^-5 M preincubated for 15 mins followed by HDAC-Glo substrate addition measured after 30 to 40 mins by […] relative to control; summary of the method: as §2
# [14] = biological target: Histone deacetylase 1 (Homo sapiens) (UniProt Q13547); test: Inhibition of HDAC1 in human HeLa-S3 cell lysates assessed as remaining activity at 8 x 10^-5 M preincubated for 15 mins followed by HDAC-Glo substrate addition measured after 30 to 40 mins by […] relative to control
# Histone deacetylase = test: Inhibition of HDAC in human HeLa-S3 cell lysates preincubated for 15 mins followed by HDAC-Glo substrate addition measured after 35 mins by fluorimetric method; assay type: protein assay
# U-937 [15] = test: Cytotoxicity against human U937 cells assessed as cell viability at 1.6 x 10^-5 M after 44 hrs by MTT assay relative to control; assay type: functional; conditions: U-937, 44 h, read-out: Activity
# [16] = biological target: T1, Histone deacetylase (Homo sapiens) (UniProt Q13547+O15379+Q9UBN7+Q92769+Q9UQL6+Q8WUI4+Q9BY41+Q96DB2+P56524+Q9UKV0+Q969S8); test: Inhibition of HDAC in human HeLa-S3 cell lysates assessed as residual activity at 1 x 10^-4 M preincubated for 15 mins followed by HDAC-Glo substrate addition measured after 35 mins by […] relative to control; assay type: protein assay
# [17] = biological target: T1, Histone deacetylase (Homo sapiens); test: Inhibition of HDAC in human HeLa-S3 cell lysates assessed as residual activity at 1.25 x 10^-5 M preincubated for 15 mins followed by HDAC-Glo substrate addition measured after 35 mins by […] relative to control; assay type: protein assay
# U-937 [18] = test: Cytotoxicity against human U937 cells assessed as decrease in cell viability after 44 hrs by MTT assay; assay type: functional, cell-based; conditions: Homo sapiens, U-937, 44 h
# U-937 [19] = test: Cytotoxicity against human U937 cells assessed as cell viability at 8 x 10^-6 M after 44 hrs by MTT assay relative to control; assay type: functional; conditions: U-937, 44 h, read-out: Activity
# U-937 [20] = test: Cytotoxicity against human U937 cells assessed as cell viability at 2 x 10^-6 M after 44 hrs by MTT assay relative to control; assay type: functional; conditions: U-937, 44 h, read-out: Activity
# Jurkat = test: Cytotoxicity against human Jurkat cells assessed as cell viability at 1 uM after 44 hrs by MTT assay relative to control; assay type: functional; conditions: read-out: Activity
# Sequence of Histone deacetylase 2 (Homo sapiens) (Q92769 whole entry, canonical isoform): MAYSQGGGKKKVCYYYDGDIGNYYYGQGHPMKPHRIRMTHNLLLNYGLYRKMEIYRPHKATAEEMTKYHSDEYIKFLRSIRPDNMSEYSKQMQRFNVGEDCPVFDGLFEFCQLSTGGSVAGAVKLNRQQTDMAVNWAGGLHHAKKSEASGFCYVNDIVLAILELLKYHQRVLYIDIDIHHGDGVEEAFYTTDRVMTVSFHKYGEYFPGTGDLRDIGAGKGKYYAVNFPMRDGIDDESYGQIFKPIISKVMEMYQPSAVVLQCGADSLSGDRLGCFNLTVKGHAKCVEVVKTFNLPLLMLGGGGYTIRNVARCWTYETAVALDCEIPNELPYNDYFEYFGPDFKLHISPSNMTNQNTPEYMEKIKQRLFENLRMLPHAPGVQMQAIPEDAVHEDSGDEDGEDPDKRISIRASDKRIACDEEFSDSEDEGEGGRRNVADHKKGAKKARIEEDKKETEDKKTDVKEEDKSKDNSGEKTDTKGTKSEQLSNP
Activity [1] [%],Activity [2] [%],Activity [3] [%],Activity [4] [%],Activity [5] [%],Activity [6] [%],Activity [7] [%],Activity [8] [%],Activity [9] [%],Activity [10] [%],Activity [11] [%],Activity [12] [%],Activity [13] [%],Activity [14] [%],IC50 (Histone deacetylase) [µM],Activity [16] [%],Activity [17] [%],SMILES,viability at 16 µM (U-937 [15]) [%],EC50 (U-937 [18]) [µM],viability at 8 µM (U-937 [19]) [%],also measured
56,37,76,68,84,17,15,33,50,48,74,22,67,32,–,–,–,O=C(CC[C@H](CCCC(=O)Nc1ccccc1)Cc1ccccc1)NO,–,–,–,–
47,27,87,58,75,16,19,33,44,55,60,20,63,27,62,35,88,O=C(CCC(CCCC(=O)Nc1ccccc1)Cc1ccccc1)NO (racemic),69,28,80,viability at 2 µM (U-937 [20]): 80%; viability at 1 µM (Jurkat): 89%
–,–,–,–,–,–,–,–,–,–,–,–,–,–,14,–,–,CCC(CCCC(=O)Nc1ccccc1)CCC(=O)NO (centres undefined),–,–,–,–
46,31,88,67,83,13,5,25,46,42,73,16,56,26,60,35,87,CCCCCCC(CCCC(=O)Nc1ccccc1)CCC(=O)NO (centres undefined),37,16,102,viability at 2 µM (U-937 [20]): 106%; viability at 1 µM (Jurkat): 69%
